Assay type in all cases: functional
The species entered for test [1] is Mus musculus. In words: In vitro reversal activity versus ~90% block by rocuronium in isolated mouse hemidiaphragm, expressed as % of maximum reversal at 180 uM conc.
The species entered for test [2] is Mus musculus. In words: In vitro reversal activity versus ~90% block by rocuronium in isolated mouse hemidiaphragm, expressed as effective conc.
Test [3] relates to Cavia porcellus. In words: In vivo reversal activity versus ~90% block by rocuronium in guinea pig, expressed as % of maximum reversal at 8 umol/kg conc. The essentials:
(§1)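 Male Dunkin-Hartley guinea pigs (600-900 g) anaesthetized ip with pentobarbitone 10 mg/kg plus urethane 1000 mg/kg, tracheotomized and artificially ventilated. Continuous iv rocuronium bromide infusion (~10 nmol kg-1 min-1) raised until steady-state twitch block of 85-90%. Increasing single iv doses of reversal agent given by a separate catheter. Max reversal is peak twitch recovery versus preblock height at highest dose tested; means ± SEM, n ≥ 2 or single experiment.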

Test [4] has as its system Cavia porcellus. In words: In vivo reversal activity versus ~90% block by rocuronium in guinea pig. In a few lines: (§2)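 Male Dunkin-Hartley guinea pigs (600-900 g), anaesthetized ip with pentobarbitone 10 mg/kg plus urethane 1000 mg/kg, tracheotomized and ventilated. Continuous iv rocuronium infusion (~10 nmol kg-1 min-1) was raised to a steady 85-90% block. Increasing iv doses of agent were given cumulatively. ED50 = 50% recovery versus preblock twitch, by regression. Mean ± SEM of at least two experiments, or one.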

Test [5] has as its system Cavia porcellus. In words: In vivo reversal activity versus ~90% block by rocuronium in guinea pig, expressed as % of maximum reversal at 1.2 umol/kg conc. The essentials: as §2
The species named for test [6] is Mus musculus. In words: In vitro reversal activity versus ~90% block by rocuronium in isolated mouse hemidiaphragm, expressed as % of maximum reversal at 3.6 uM conc.
Test [7] is filed under the species Mus musculus. In words: In vitro reversal activity versus ~90% block by rocuronium in isolated mouse hemidiaphragm, expressed as % of maximum reversal at 7.2 uM conc.
Test [8] concerns Cavia porcellus. In words: In vivo reversal activity versus ~90% block by rocuronium in guinea pig, expressed as % of maximum reversal at 2.8 umol/kg conc. In a few lines:
as §1

For test [9], the species on record is Mus musculus. Nature of the test: In vitro reversal activity versus ~90% block by rocuronium in isolated mouse hemidiaphragm, expressed as % of maximum reversal at 9 uM conc.
In test [10] the test system is Cavia porcellus. In words: In vivo reversal activity versus ~90% block by rocuronium in guinea pig, expressed as % of maximum reversal at 3.6 umol/kg conc. In a few lines: as §1
Test [11] is filed under the species Mus musculus. In words: In vitro reversal activity versus ~90% block by rocuronium in isolated mouse hemidiaphragm, expressed as % of maximum reversal.
Test [12] deals with Cavia porcellus. Nature of the test: In vivo reversal activity versus ~90% block by rocuronium in guinea pig, expressed as % of maximum reversal. at a conc. of 0.08 uM.

Turning to `O=C([O-])c1ccc(SCC2O[C@@H]3O[C@@H]4C(CO)O[C@H](O[C@@H]5C(CO)O[C@H](O[C@@H]6C(CO)O[C@H](O[C@@H]7C(CO)O[C@H](O[C@@H]8C(CO)O[C@H](O[C@@H]9C(CO)O[C@H](O[C@@H]%10C(CO)O[C@H](O[C@H]2C(O)C3O)C(O)C%10O)C(O)C9O)C(O)C8O)C(O)C7O)C(O)C6O)C(O)C5O)C(O)C4O)cc1.[Na+]` (stereo not given in full), the Max reversal in [1] turned out to be 94.7%; in test [3], 102.4%. Moreover, in [2], the EC50 was 50.3 µM. Besides, the ED50 in test [4] came out at 0.94 µmol/kg.
On to `OC1C(O)[C@@H]2O[C@H]3OC(CSCCCc4nn[n-]n4)[C@@H](O[C@H]4OC(CSCCCc5nn[n-]n5)[C@@H](O[C@H]5OC(CSCCCc6nn[n-]n6)[C@@H](O[C@H]6OC(CSCCCc7nn[n-]n7)[C@@H](O[C@H]7OC(CSCCCc8nn[n-]n8)[C@@H](O[C@H]8OC(CSCCCc9nn[n-]n9)[C@@H](O[C@H]9OC(CSCCCc%10nn[n-]n%10)[C@@H](O[C@H]1OC2CSCCCc1nn[n-]n1)C(O)C9O)C(O)C8O)C(O)C7O)C(O)C6O)C(O)C5O)C(O)C4O)C(O)C3O.[Na+].[Na+].[Na+].[Na+].[Na+].[Na+].[Na+].[Na+]` (stereo not given in full), for which the Max reversal in test [5] is 109%; in test [6] it was 89.9%. The EC50 in test [2] turned out to be 0.6 µM. In test [4], the ED50 is 0.22 µmol/kg.
As to `O=C([O-])CCc1ccc(SCC2O[C@@H]3O[C@@H]4C(CSc5ccc(CCC(=O)[O-])cc5)O[C@H](O[C@@H]5C(CSc6ccc(CCC(=O)[O-])cc6)O[C@H](O[C@@H]6C(CSc7ccc(CCC(=O)[O-])cc7)O[C@H](O[C@@H]7C(CSc8ccc(CCC(=O)[O-])cc8)O[C@H](O[C@@H]8C(CSc9ccc(CCC(=O)[O-])cc9)O[C@H](O[C@@H]9C(CSc%10ccc(CCC(=O)[O-])cc%10)O[C@H](O[C@@H]%10C(CSc%11ccc(CCC(=O)[O-])cc%11)O[C@H](O[C@H]2C(O)C3O)C(O)C%10O)C(O)C9O)C(O)C8O)C(O)C7O)C(O)C6O)C(O)C5O)C(O)C4O)cc1.[Na+].[Na+].[Na+].[Na+].[Na+].[Na+].[Na+].[Na+]` (stereo not given in full), in test [2], the EC50 was found to be 3 µM. The results for the Max reversal in [7] and in test [8] were 95.4% and 94.3%, respectively. Besides, in test [4], the ED50 worked out at 1.01 µmol/kg.
Take `OCCCSCC1O[C@@H]2O[C@@H]3C(CSCCCO)O[C@H](O[C@@H]4C(CSCCCO)O[C@H](O[C@@H]5C(CSCCCO)O[C@H](O[C@@H]6C(CSCCCO)O[C@H](O[C@@H]7C(CSCCCO)O[C@H](O[C@@H]8C(CSCCCO)O[C@H](O[C@@H]9C(CSCCCO)O[C@H](O[C@H]1C(O)C2O)C(O)C9O)C(O)C8O)C(O)C7O)C(O)C6O)C(O)C5O)C(O)C4O)C(O)C3O` (stereo not given in full): the EC50 in test [2] is 4.1 µM. Besides, the Max reversal is 96.5% in [9] and 98.3% in test [10]. Besides, the ED50 in test [4] was 0.52 µmol/kg.
`CN(C)C(=O)Oc1cccc([N+](C)(C)C)c1.[Br-]` [NEOSTIGMINE BROMIDE]: in [2], the EC50 came out at 0.9 µM. The Max reversal stood at 74.4% in test [11] and 65.3% in test [12]. For the same molecule, the ED50 in [4] came out at 0.04 µmol/kg.

As a reminder, the EC50 is the concentration at which the effect is half-maximal. By ED50 is commonly meant the midpoint of the dose-response relation.

Source of the values: ChEMBL document CHEMBL1135836, “Cyclodextrin-derived host molecules as reversal agents for the neuromuscular blocker rocuronium bromide: synthesis and structure-activity relationships” (J Med Chem, 2002).
